Source: ChEMBL document CHEMBL4390647, “Efficient click chemistry towards novel 1H-1,2,3-triazole-tethered 4H-chromene-d-glucose conjugates: Design, synthesis and evaluation of in vitro antibacterial, MRSA and antifungal activities” (Eur J Med Chem, 2019)
≈ marks a conversion by molar mass, not a printed value.

Columns and labels:
Candida albicans = assay: Antifungal activity against Candida albicans ATCC 7754 after 72 hrs by agar dilution method; format: functional; conditions: ATCC 7754, 72 h
How it was run: (§1)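 Agar dilution on Sabouraud dextrose agar, with compounds at […] to 0.78 μM in twofold steps. Fungal suspensions at 10 CFU/mL as printed were applied to the compound-containing plates. Incubation at 35°C; MIC read after 72 h. Three experiments.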

Aspergillus niger = assay: Antifungal activity against Aspergillus niger ATCC 439 measured after 72 hrs by agar dilution method; format: functional; conditions: ATCC 439, 72 h; how it was run: as §1
Aspergillus flavus = assay: Antifungal activity against Aspergillus flavus ATCC 204304 measured after 72 hrs by agar dilution method; format: functional; conditions: ATCC 204304, 72 h; how it was run: as §1
Saccharomyces cerevisiae = assay: Antifungal activity against Saccharomyces cerevisiae SH 20 after 72 hrs by agar dilution method; format: functional; conditions: SH 20, 72 h; how it was run: as §1
[1] = Cytotoxicity against mouse RAW264.7 cells assessed as growth inhibition at 50 ug/mL after 120 hrs by MTT assay relative to control; format: cell-based; conditions: read-out: GI
How it was run: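 RAW 264.7 mouse macrophages were seeded at 25,000 cells/well and left to attach overnight. Compound in DMSO was added from a 200× concentrate, in duplicate wells, to a 50 μg/mL test level; DMSO served as control. Exposure 120 h at 37°C in 5% CO₂. MTT (4 mg/mL in PBS) was added for 4 h, formazan dissolved in DMSO, and absorbance read at 560 nm. Viability expressed as % of untreated cells, mean ± SE of at least three independent experiments.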

Pseudomonas aeruginosa = assay: Antibacterial activity against Pseudomonas aeruginosa […] measured after 18 to 20 hrs by microbroth dilution method; format: functional
How it was run: (§2)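 Inoculum from a 4–6-h broth adjusted to 0.5 McFarland, final 5 × 10⁵ CFU/mL. Incubation at 35°C for 18–20 h. MIC taken as the lowest concentration giving complete inhibition of visible growth; three experiments.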

[2] = test system: Staphylococcus epidermidis; assay: Antibacterial activity against Staphylococcus epidermidis ATCC 12228 after 18 to 20 hrs by microbroth dilution method; format: functional; how it was run: as §2
Staphylococcus aureus [3] = assay: Antibacterial activity against Staphylococcus aureus ATCC 11632 after 18 to 20 hrs by microbroth dilution method; format: functional; how it was run: as §2
Escherichia coli = assay: Antibacterial activity against Escherichia coli ATCC 25922 measured after 18 to 20 hrs by microbroth dilution method; format: functional; how it was run: as §2
Staphylococcus aureus [4] = assay: Antibacterial activity against Staphylococcus aureus MRSA198 clinical isolate-1 measured after 18 to 20 hrs by microbroth dilution method; format: functional; conditions: MRSA198 isolate-1
Salmonella typhimurium = assay: Antibacterial activity against Salmonella typhimurium ATCC 14028 measured after 18 to 20 hrs by microbroth dilution method; format: functional, Salmonella enterica subsp. enterica serovar Typhimurium; conditions: Salmonella enterica; how it was run: as §2
Staphylococcus aureus [5] = assay: Antibacterial activity against Staphylococcus aureus MRSA198 clinical isolate-2 measured after 18 to 20 hrs by microbroth dilution method; format: functional; conditions: MRSA198 isolate-2
Staphylococcus aureus [6] = assay: Antibacterial activity against Staphylococcus aureus MRSA198 clinical isolate-3 measured after 18 to 20 hrs by microbroth dilution method; format: functional; conditions: MRSA198 isolate-3
Klebsiella pneumoniae = assay: Antibacterial activity against measured after Klebsiella pneumoniae ATCC 4352 measured after 18 to 20 hrs by microbroth dilution method; format: functional; how it was run: as §2
Bacillus subtilis = assay: Antibacterial activity against Bacillus subtilis ATCC 11774 after 18 to 20 hrs by microbroth dilution method; format: functional; how it was run: as §2

| SMILES | MIC (Candida albicans) [µM] | MIC (Aspergillus niger) [µM] | MIC (Aspergillus flavus) [µM] | MIC (Saccharomyces cerevisiae) [µM] | MIC (Pseudomonas aeruginosa) [µM] | MIC [2] [µM] | MIC (Staphylococcus aureus [3]) [µM] | MIC (Escherichia coli) [µM] | MIC (Staphylococcus aureus [4]) [µM] | MIC (Salmonella typhimurium) [µM] | MIC (Staphylococcus aureus [5]) [µM] | MIC (Staphylococcus aureus [6]) [µM] | MIC (Klebsiella pneumoniae) [µM] | MIC (Bacillus subtilis) [µM] | inhibition at 120 h, 50 ug/mL [1] [%] |
| --- | --- | --- | --- | --- | --- | --- | --- | --- | --- | --- | --- | --- | --- | --- | --- |
| Clc1ccc(COC(Cn2ccnc2)c2ccc(Cl)cc2Cl)c(Cl)c1 (stereo not given) [MICONAZOLE] | 3.12 (≈ 1.3 µg/mL) | 1.56 (≈ 0.649 µg/mL) | 1.56 (≈ 0.649 µg/mL) | 3.12 (≈ 1.3 µg/mL) | – | – | – | – | – | – | – | – | – | – | – |
| CC(=O)OC[C@H]1O[C@@H](n2cc(COc3ccc4c(c3)OC(N)=C(C#N)C4c3ccc(Cl)cc3Cl)nn2)[C@H](OC(C)=O)[C@@H](OC(C)=O)[C@@H]1OC(C)=O (stereo not given in full) | 100 (≈ 74.5 µg/mL) | – | 25 (≈ 18.6 µg/mL) | 400 (≈ 298 µg/mL) | 50 (≈ 37.2 µg/mL) | 12.5 (≈ 9.31 µg/mL) | 12.5 (≈ 9.31 µg/mL) | 3.12 (≈ 2.32 µg/mL) | 6.25 (≈ 4.65 µg/mL) | 3.12 (≈ 2.32 µg/mL) | 1.56 (≈ 1.16 µg/mL) | 3.12 (≈ 2.32 µg/mL) | 200 (≈ 149 µg/mL) | 3.12 (≈ 2.32 µg/mL) | 18.1 |
| CC(=O)OC[C@H]1O[C@@H](n2cc(COc3ccc4c(c3)OC(N)=C(C#N)C4c3ccc(C)cc3)nn2)[C@H](OC(C)=O)[C@@H](OC(C)=O)[C@@H]1OC(C)=O (stereo not given in full) | 400 (≈ 276 µg/mL) | 100 (≈ 69 µg/mL) | 3.12 (≈ 2.15 µg/mL) | 3.12 (≈ 2.15 µg/mL) | 400 (≈ 276 µg/mL) | 400 (≈ 276 µg/mL) | 400 (≈ 276 µg/mL) | 12.5 (≈ 8.62 µg/mL) | – | 200 (≈ 138 µg/mL) | – | 400 (≈ 276 µg/mL) | 400 (≈ 276 µg/mL) | 50 (≈ 34.5 µg/mL) | 19.6 |
| CC(=O)OC[C@H]1O[C@@H](n2cc(COc3ccc4c(c3)OC(N)=C(C#N)C4c3ccccc3Cl)nn2)[C@H](OC(C)=O)[C@@H](OC(C)=O)[C@@H]1OC(C)=O (stereo not given in full) | 25 (≈ 17.8 µg/mL) | 400 (≈ 284 µg/mL) | 6.25 (≈ 4.44 µg/mL) | – | 12.5 (≈ 8.88 µg/mL) | 3.12 (≈ 2.22 µg/mL) | 200 (≈ 142 µg/mL) | 1.56 (≈ 1.11 µg/mL) | – | 6.25 (≈ 4.44 µg/mL) | – | 400 (≈ 284 µg/mL) | 400 (≈ 284 µg/mL) | 1.56 (≈ 1.11 µg/mL) | 21.1 |
| COc1cccc(OC)c1C(=O)N[C@@H]1C(=O)N2[C@@H]1SC(C)(C)[C@@H]2C(=O)O [METHICILLIN] | – | – | – | – | 400 (≈ 152 µg/mL) | 400 (≈ 152 µg/mL) | 400 (≈ 152 µg/mL) | 400 (≈ 152 µg/mL) | – | 400 (≈ 152 µg/mL) | – | – | 400 (≈ 152 µg/mL) | 400 (≈ 152 µg/mL) | – |
| CC(=O)OC[C@H]1O[C@@H](n2cc(COc3ccc4c(c3)OC(N)=C(C#N)C4c3ccc(N(C)C)cc3)nn2)[C@H](OC(C)=O)[C@@H](OC(C)=O)[C@@H]1OC(C)=O (stereo not given in full) | 12.5 (≈ 8.98 µg/mL) | – | 12.5 (≈ 8.98 µg/mL) | 100 (≈ 71.9 µg/mL) | 1.56 (≈ 1.12 µg/mL) | – | 100 (≈ 71.9 µg/mL) | 12.5 (≈ 8.98 µg/mL) | 400 (≈ 287 µg/mL) | 50 (≈ 35.9 µg/mL) | 400 (≈ 287 µg/mL) | 200 (≈ 144 µg/mL) | – | 100 (≈ 71.9 µg/mL) | 19.6 |

Continued by falling MIC (Staphylococcus aureus [3]), values first:

| MIC (Candida albicans) [µM] | MIC (Aspergillus niger) [µM] | MIC (Aspergillus flavus) [µM] | MIC (Saccharomyces cerevisiae) [µM] | MIC (Pseudomonas aeruginosa) [µM] | MIC [2] [µM] | MIC (Staphylococcus aureus [3]) [µM] | MIC (Escherichia coli) [µM] | MIC (Staphylococcus aureus [4]) [µM] | MIC (Salmonella typhimurium) [µM] | MIC (Staphylococcus aureus [5]) [µM] | MIC (Staphylococcus aureus [6]) [µM] | MIC (Klebsiella pneumoniae) [µM] | MIC (Bacillus subtilis) [µM] | SMILES | inhibition at 120 h, 50 ug/mL [1] [%] |
| --- | --- | --- | --- | --- | --- | --- | --- | --- | --- | --- | --- | --- | --- | --- | --- |
| 1.56 (≈ 1.1 µg/mL) | 200 (≈ 141 µg/mL) | 12.5 (≈ 8.82 µg/mL) | 12.5 (≈ 8.82 µg/mL) | 100 (≈ 70.6 µg/mL) | 200 (≈ 141 µg/mL) | 25 (≈ 17.6 µg/mL) | 200 (≈ 141 µg/mL) | 12.5 (≈ 8.82 µg/mL) | 1.56 (≈ 1.1 µg/mL) | 12.5 (≈ 8.82 µg/mL) | 12.5 (≈ 8.82 µg/mL) | – | 12.5 (≈ 8.82 µg/mL) | COc1ccc(C2C(C#N)=C(N)Oc3cc(OCc4cn([C@@H]5O[C@H](COC(C)=O)[C@@H](OC(C)=O)[C@H](OC(C)=O)[C@H]5OC(C)=O)nn4)ccc32)cc1 (stereo not given in full) | 29.6 |
| – | – | – | – | 1.56 (≈ 0.517 µg/mL) | 3.12 (≈ 1.03 µg/mL) | 3.12 (≈ 1.03 µg/mL) | 1.56 (≈ 0.517 µg/mL) | – | 1.56 (≈ 0.517 µg/mL) | – | – | 1.56 (≈ 0.517 µg/mL) | 3.12 (≈ 1.03 µg/mL) | O=C(O)c1cn(C2CC2)c2cc(N3CCNCC3)c(F)cc2c1=O [CIPROFLOXACIN] | – |
| 12.5 (≈ 9.2 µg/mL) | 400 (≈ 294 µg/mL) | – | 50 (≈ 36.8 µg/mL) | – | 25 (≈ 18.4 µg/mL) | 1.56 (≈ 1.15 µg/mL) | – | 1.56 (≈ 1.15 µg/mL) | 50 (≈ 36.8 µg/mL) | 1.56 (≈ 1.15 µg/mL) | 6.25 (≈ 4.6 µg/mL) | 12.5 (≈ 9.2 µg/mL) | 50 (≈ 36.8 µg/mL) | COc1ccc(C2C(C#N)=C(N)Oc3cc(OCc4cn([C@@H]5O[C@H](COC(C)=O)[C@@H](OC(C)=O)[C@H](OC(C)=O)[C@H]5OC(C)=O)nn4)ccc32)c(OC)c1 (stereo not given in full) | 12.4 |
